ChEMBL document CHEMBL1149157, “Synthesis and structure-activity relationship of novel antitumoral platinum xanthate complexes” (J Med Chem, 2004)

Key:
Format in all cases: functional, cell-based, Homo sapiens
Calu-6 [1] = experiment: Cytotoxic activity was determined in vitro in Calu-6 cell line culture at pH 7.4
Procedure, shortened: (§1)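 Plated at 2×10^6 cells/plate. After one day, medium was replaced with pH 7.4 medium (2.2 g NaHCO3/L) and equilibrated under 5% CO2. Cells got 2 h at 37°C, in quadruplicate, of a 1:2 series 50–0.8 µg/mL (acetone ≤5%), then drug-free pH 7.4 medium for 24–96 h until controls were confluent. Fixed with 3% formaldehyde, stained with 1% crystal violet, A550. IC50 from dose–response curves; mean of four assays ± SD.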

Calu-6 [2] = experiment: Cytotoxic activity was determined in vitro in Calu-6 cell line culture at pH 6.8
Procedure, shortened: (§2)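 Seeded at 2×10^6 cells/plate. Next day, switched to pH 6.8 medium (1.3 g NaHCO3/L, serum acidified with 1 N HCl) and equilibrated in 5% CO2. Exposed for 2 h at 37°C in quadruplicate to 50–0.8 µg/mL (1:2 series; acetone ≤5%), then given drug-free pH 7.4 medium until controls were confluent. Read by formaldehyde fixation and crystal violet at 550 nm. IC50 from dose–response curves, mean of four assays ± SD.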

KB [3] = experiment: Cytotoxic activity was determined in vitro in KB cell line culture at pH 7.4
Procedure, shortened: (§3)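 Using pH 7.4 medium (2.2 g NaHCO3/L) on cells plated a day earlier at 2×10^6/plate, with equilibration in 5% CO2. Compounds were applied for 2 h at 37°C in quadruplicate at 50–0.8 µg/mL (1:2; acetone ≤5%), followed by drug-free pH 7.4 medium until controls were confluent. Fixed and stained with crystal violet, dye eluted with ethanol/1% acetic acid, read at 550 nm. IC50 from curves, mean of four ± SD.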

KB [4] = experiment: Cytotoxic activity was determined in vitro in KB cell line culture at pH 6.8
Procedure, shortened: (§4)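 Cells at 2×10^6/plate were moved the next day into pH 6.8 medium (1.3 g NaHCO3/L; serum given 1 N HCl; 30 min 5% CO2). Treated 2 h at 37°C, quadruplicate, 50–0.8 µg/mL in 1:2 steps (acetone ≤5%), then grown in drug-free pH 7.4 medium to control confluence. Crystal violet stain eluted with ethanol/1% acetic acid before A550. IC50 from curves, mean of four assays ± SD.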

LXF-289 cell line [5] = experiment: Cytotoxic activity was determined in vitro in LXF-289 cell line culture at pH 6.8; procedure, shortened: as §2
LXF-289 cell line [6] = experiment: Cytotoxic activity was determined in vitro in LXF-289 cell line culture at pH 7.4; procedure, shortened: as §1
MCF7 [7] = experiment: Cytotoxic activity was determined in vitro in MCF-7 cell line culture at pH 6.8; procedure, shortened: as §4
SK-OV-3 [8] = experiment: Cytotoxic activity was determined in vitro in SK-OV-3 cell line culture at pH 6.8
Procedure, shortened: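 SK-OV-3 seeded at 1×10^6 cells/plate. Next day, placed in pH 6.8 medium (1.3 g NaHCO3/L, HCl-treated serum, 5% CO2). Given 2 h at 37°C, in quadruplicate, of 50–0.8 µg/mL (1:2; acetone ≤5%), then drug-free pH 7.4 medium until controls were confluent. Formaldehyde-fixed and crystal violet-stained, A550. IC50 from dose–response curves, mean of four assays ± SD.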

SK-MEL-25 [9] = experiment: Cytotoxic activity was determined in vitro in SK-MEL-25 cell line culture at pH 6.8; procedure, shortened: as §2
SK-MEL-25 [10] = experiment: Cytotoxic activity was determined in vitro in SK-MEL-25 cell line culture at pH 7.4; procedure, shortened: as §1
MCF7 [11] = experiment: Cytotoxic activity was determined in vitro in MCF-7 cell line culture at pH 7.4; procedure, shortened: as §3
SK-OV-3 [12] = experiment: Cytotoxic activity was determined in vitro in SK-OV-3 cell line culture at pH 7.4
Procedure, shortened: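 With 1×10^6 cells/plate seeded, medium was changed the next day to pH 7.4 (2.2 g NaHCO3/L) under 5% CO2. Cells were exposed 2 h at 37°C in quadruplicate to a 1:2 series of 50–0.8 µg/mL (acetone ≤5%), then given drug-free pH 7.4 medium until controls were confluent. Crystal violet read at 550 nm after formaldehyde fixation. IC50 from curves; mean of four assays ± SD.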

Substance	IC50 (Calu-6 [1])	IC50 (Calu-6 [2])	IC50 (KB [3])	IC50 (KB [4])	IC50 (LXF-289 cell line [5])	IC50 (LXF-289 cell line [6])	IC50 (MCF7 [7])	IC50 (SK-OV-3 [8])	IC50 (SK-MEL-25 [9])	IC50 (SK-MEL-25 [10])	IC50 (MCF7 [11])	IC50 (SK-OV-3 [12])
2,6-bis(octyloxy)-1,3,5,7-tetrathia-4-platinaspiro[3.3]heptane	56 µM	23 µM	> 83 µM	> 83 µM	30 µM	83 µM	31 µM	> 83 µM	56 µM	> 83 µM	31 µM	> 83 µM
2,6-bis(pentan-3-yloxy)-1,3,5,7-tetrathia-4-platinaspiro[3.3]heptane	5 µM	3 µM	5 µM	4 µM	8 µM	10 µM	5 µM	8 µM	5 µM	9 µM	6 µM	5 µM
CISPLATIN	25 µM	16 µM	52 µM	55 µM	113 µM	83 µM	108 µM	64 µM	78 µM	90 µM	160 µM	90 µM
2,6-bis(hexyloxy)-1,3,5,7-tetrathia-4-platinaspiro[3.3]heptane	37 µM	23 µM	> 91 µM	64 µM	> 91 µM	> 91 µM	44 µM	102 µM	37 µM	70 µM	47 µM	130 µM
2,6-dicyclobutoxy-1,3,5,7-tetrathia-4-platinaspiro[3.3]heptane	7 µM	3 µM	20 µM	6 µM	37 µM	44 µM	11 µM	17 µM	7 µM	12 µM	21 µM	19 µM
2,6-dibutoxy-1,3,5,7-tetrathia-4-platinaspiro[3.3]heptane	19 µM	7 µM	32 µM	16 µM	24 µM	39 µM	7 µM	33 µM	10 µM	22 µM	25 µM	90 µM
2,6-bis(2,2-dimethylpropoxy)-1,3,5,7-tetrathia-4-platinaspiro[3.3]heptane	27 µM	25 µM	> 96 µM	> 96 µM	59 µM	75 µM	62 µM	> 86 µM	72 µM	83 µM	> 86 µM	> 86 µM
2,6-bis(2-methylpropoxy)-1,3,5,7-tetrathia-4-platinaspiro[3.3]heptane	10 µM	9 µM	47 µM	30 µM	19 µM	37 µM	27 µM	32 µM	15 µM	21 µM	23 µM	61 µM
2,6-bis({tricyclo[5.2.2.0^{2,6}]undecan-8-yloxy})-1,3,5,7-tetrathia-4-platinaspiro[3.3]heptane	18 µM	8 µM	> 77 µM	> 77 µM	> 38 µM	> 38 µM	32 µM	> 38 µM	> 38 µM	> 38 µM	> 38 µM	> 38 µM
2,6-dimethoxy-1,3,5,7-tetrathia-4-platinaspiro[3.3]heptane	21 µM	11 µM	49 µM	20 µM	39 µM	102 µM	7 µM	26 µM	14 µM	80 µM	19 µM	47 µM
2,6-bis(nonyloxy)-1,3,5,7-tetrathia-4-platinaspiro[3.3]heptane	> 76 µM	> 76 µM	> 76 µM	> 76 µM	38 µM	53 µM	24 µM	> 76 µM	> 76 µM	> 76 µM	30 µM	> 76 µM
2,6-bis(3-methylbutoxy)-1,3,5,7-tetrathia-4-platinaspiro[3.3]heptane	21 µM	6 µM	19 µM	35 µM	23 µM	71 µM	23 µM	24 µM	20 µM	35 µM	40 µM	21 µM
2,6-bis[(3,3-dimethylbutan-2-yl)oxy]-1,3,5,7-tetrathia-4-platinaspiro[3.3]heptane	9 µM	9 µM	7 µM	5 µM	15 µM	18 µM	7 µM	18 µM	10 µM	11 µM	9 µM	34 µM
2,6-bis(propan-2-yloxy)-1,3,5,7-tetrathia-4-platinaspiro[3.3]heptane	10 µM	6 µM	10 µM	6 µM	10 µM	30 µM	3 µM	14 µM	6 µM	12 µM	7 µM	33 µM
2,6-diethoxy-1,3,5,7-tetrathia-4-platinaspiro[3.3]heptane	24 µM	21 µM	58 µM	18 µM	45 µM	91 µM	12 µM	86 µM	21 µM	56 µM	47 µM	98 µM
2,6-bis(2-methylbutoxy)-1,3,5,7-tetrathia-4-platinaspiro[3.3]heptane	19 µM	9 µM	39 µM	31 µM	19 µM	44 µM	19 µM	23 µM	17 µM	32 µM	27 µM	35 µM
2,6-bis(cyclohexyloxy)-1,3,5,7-tetrathia-4-platinaspiro[3.3]heptane	8 µM	3 µM	9 µM	6 µM	6 µM	12 µM	5 µM	9 µM	3 µM	8 µM	9 µM	12 µM
2,6-dipropoxy-1,3,5,7-tetrathia-4-platinaspiro[3.3]heptane	21 µM	7 µM	38 µM	12 µM	37 µM	49 µM	4 µM	45 µM	10 µM	21 µM	9 µM	50 µM
